According to ChEMBL document CHEMBL1126093, “Structural features of substituted purine derivatives compatible with depletion of human O6-alkylguanine-DNA alkyltransferase” (J Med Chem, 1992):
Calls of active or inactive are those of the source. The rule behind the calls is not given here.

Experiments:
[1] = molecular target: T1, Methylated-DNA--protein-cysteine methyltransferase (Homo sapiens) (UniProt P16455); assay: In vitro inhibition of human alkyl transferase in HT-29 cell-free extracts.
T1 sequence (whole entry): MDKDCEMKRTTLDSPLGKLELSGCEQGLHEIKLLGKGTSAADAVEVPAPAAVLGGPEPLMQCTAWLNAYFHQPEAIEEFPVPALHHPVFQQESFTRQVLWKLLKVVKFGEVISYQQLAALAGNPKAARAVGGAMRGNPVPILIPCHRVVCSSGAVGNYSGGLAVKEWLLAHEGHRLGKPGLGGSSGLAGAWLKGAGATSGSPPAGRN
Method in brief: (§1)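 HT29 crude cell extract incubated 30 min with derivative (0–400 μM, from 100 mM DMSO stocks) in 50 mM Tris-HCl pH 7.5, 0.1 mM EDTA, 5 mM DTT. Remaining AGT activity measured as loss of O⁶-[³H]methylguanine from [³H]methylnitrosourea-methylated calf thymus DNA. Dose for 50% inactivation read from %-activity-remaining vs dose plots; at least duplicates averaged.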

[2] = molecular target: T1, Methylated-DNA--protein-cysteine methyltransferase (Homo sapiens); assay: Inhibitory activity against alkyl transferase in HT-29 cells; format: cell-based
Method in brief: (§2)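 HT29 cells plated at 5 × 10⁶ per T75 flask and grown 3 days. Medium then replaced with medium holding increasing derivative concentrations (range 0.05–400 μM where soluble) for 4 h. Cells rinsed with PBS, harvested, frozen at -80 °C, then extracted. AGT activity assayed by O⁶-[³H]methylguanine loss from [³H]methylated DNA. 50% inactivation dose taken from plots; at least duplicates.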

[3] = molecular target: T1, Methylated-DNA--protein-cysteine methyltransferase (Homo sapiens); assay: Inhibitory activity against alkyl transferase in HT-29 cell-free extracts; inactive; method in brief: as §1
[4] = molecular target: T1, Methylated-DNA--protein-cysteine methyltransferase (Homo sapiens); assay: The compound was tested for its inhibitory activity against alkyl transferase in HT-29 cells; inactive; format: cell-based; method in brief: as §2

Compound	ED50 [1]	ED50 [2]	ED50 [3]	ED50 [4]
Nc1nc(OCc2ccc(F)cc2)c2[nH]cnc2n1	0.2 µM	0.05 µM	–	–
NC(=O)Cn1cnc2c(OCc3ccccc3)nc(N)nc21	47 µM	7.5 µM	–	–
Nc1nc(O)c2c(ncn2Cc2ccccc2)n1	–	–	inactive	–
Nc1nc(OCc2ccc(Cl)cc2)c2[nH]cnc2n1	0.2 µM	0.08 µM	–	–
CCOC(=O)Cn1cnc2nc(N)nc(OCc3ccccc3)c21	–	–	inactive	–
CCC(O)Cn1cnc2nc(N)nc(OCc3ccccc3)c21 (centres undefined)	–	–	inactive	–
N#CCn1cnc2c(OCc3ccccc3)nc(N)nc21	13 µM	0.8 µM	–	–
Nc1nc(OCc2ccccc2)c2ncn(CC(=O)O)c2n1	157 µM	–	–	inactive
NC(=O)Cn1cnc2nc(N)nc(OCc3ccccc3)c21	–	–	inactive	–
Nc1nc(OCc2ccccc2)c2ncn(C3O[C@H](CO)[C@@H](O)[C@H]3O)c2n1 (some centres undefined)	11 µM	2 µM	–	–
Cc1ccc(COc2nc(N)nc3nc[nH]c23)cc1	0.2 µM	0.08 µM	–	–
CCOC(=O)Cn1cnc2c(OCc3ccccc3)nc(N)nc21	30 µM	3 µM	–	–
Nc1nc(OCc2ccccc2)c2c(ncn2CC(=O)O)n1	–	–	–	inactive
N#CCn1cnc2nc(N)nc(OCc3ccccc3)c21	–	–	inactive	–
Nc1nc(OCc2ccccc2)c2ncn([C@H]3C[C@H](O)[C@@H](CO)O3)c2n1	2 µM	0.5 µM	–	–
Nc1nc(SCc2ccc([N+](=O)[O-])cc2)c2ncn([C@@H]3O[C@H](CO)[C@@H](O)[C@H]3O)c2n1	–	–	inactive	–
COc1nc(N)nc2nc[nH]c12	350 µM	120 µM	–	–
Cc1ccc(CSc2[nH]c(N)nc3ncnc2-3)cc1	–	–	inactive	–
C=CCOc1nc(N)nc2nc[nH]c12	20 µM	4 µM	–	–
Cc1ccc(COc2nc(N)nc3c2ncn3C2O[C@H](CO)[C@@H](O)[C@H]2O)cc1 (some centres undefined)	9 µM	3 µM	–	–
Nc1nc(SCc2ccccc2)c2[nH]cnc2n1	–	–	inactive	–
Nc1nc(OCc2ccc(Cl)cc2)c2ncn(C3O[C@H](CO)[C@@H](O)[C@H]3O)c2n1 (some centres undefined)	10 µM	5 µM	–	–
c1ccc(COc2[nH]cnc3ncnc2-3)cc1	85 µM	36 µM	–	–
CCC(O)Cn1cnc2c(OCc3ccccc3)nc(N)nc21 (centres undefined)	13 µM	2 µM	–	–
